Laboratory results as given in ChEMBL document CHEMBL1122433, “1-(4-Aminobenzyl)-and 1-(4-aminophenyl)isoquinoline derivatives: synthesis and evaluation as potential irreversible cyclic nucleotide phosphodiesterase inhibitors” (J Med Chem, 1983).
Values belong to the molecule of their own block, whether it stands above or below them.

Experiments:
Phosphodiesterase 1 [1] = biological target: Phosphodiesterase 1 (Bos taurus, UniProt Q01061+P14100); assay: Inhibitory activity against cyclic nucleotide phosphodiesterase in bovine heart carried out at 37 C with cAMP […] as substrate.; type: tissue-based
Summary of the method: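 Crude bovine heart phosphodiesterase containing protein activator and calcium. Assay used 1 µM cAMP substrate with separation of 5'-AMP on Dowex resin. Time and protein adjusted to keep hydrolysis under 25%. I50 interpolated from at least five inhibition values against log inhibitor concentration (10^-7 to 10^-4 M). Triplicate assays, 3-5 experiments, mean ± standard error.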

Phosphodiesterase 1 [2] = biological target: T1, Phosphodiesterase 1 (Rattus norvegicus, UniProt Q63421+Q9EPR9+Q01066); assay: Inhibition of Ca-dependent phosphodiesterase from Rat cerebral cortex using 1 uM cAMP; type: tissue-based
Summary of the method: (§1)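 Calcium-dependent enzyme from female Sprague-Dawley rat (200-250 g) cerebral cortex crude extract, taken by Sephadex G-200 gel filtration. Activity measured by polyacrylamide-boronate affinity gel chromatography with 1 µM cAMP or cGMP as substrate. Time and protein adjusted to keep hydrolysis under 25%. I50 interpolated from at least five inhibition values against log inhibitor concentration (10^-7 to 10^-4 M). Triplicate assays, 3-5 experiments, mean ± standard error.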

Phosphodiesterase 1 [3] = biological target: T1, Phosphodiesterase 1; assay: Inhibition of Ca-dependent phosphodiesterase from Rat cerebral cortex using 1 uM cGMP; type: tissue-based; summary of the method: as §1
[4] = biological target: T2, Phosphodiesterase 1 (Rattus norvegicus) (UniProt Q63421+Q9EPR9+Q01066); assay: Inhibition of Ca-dependent phosphodiesterase from rat cerebral cortex with 1 uM cGMP without compound, after pre-incubation with 2 or 25 uM (negative control); type: functional, tissue-based; parameters: scale not given: the % may be the effect or the level left
Summary of the method: (§2)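 Purified calcium-dependent enzyme from rat cerebral cortex (Sephadex G-200 fraction) preincubated with inhibitor at the stated concentration. It was then diluted 1000-fold and assayed with 1 µM cGMP by polyacrylamide-boronate gel chromatography. Assays ran either without further drug or with drug re-added at the preincubation concentration. Activity was compared with enzyme preincubated without inhibitor.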

[5] = biological target: T2, Phosphodiesterase 1 (Rattus norvegicus); assay: Inhibition of Ca-dependent phosphodiesterase from rat cerebral cortex at 25 uM with 1 uM cGMP, after pre-incubation at 25 uM; type: functional, tissue-based; parameters: scale not given: the % may be the effect or the level left; summary of the method: as §2
[6] = biological target: T2, Phosphodiesterase 1 (Rattus norvegicus); assay: Inhibition of Ca-dependent phosphodiesterase from rat cerebral cortex at 2 uM with 1 uM cGMP, after pre-incubation at 2 uM; type: functional, tissue-based; parameters: scale not given: the % may be the effect or the level left; summary of the method: as §2

Structure (SMILES): COC(=O)/C=C/C(=O)Nc1ccc(Cc2nccc3cc(OC)c(OC)cc23)cc1
- I50 (Phosphodiesterase 1 [1]): 8 µM

Structure (SMILES): COc1cc2ccnc(Cc3ccc(N)cc3)c2cc1OC
- I50 (Phosphodiesterase 1 [1]): 7.7 µM

Structure (SMILES): COc1ccc(Cc2nccc3cc(OC)c(OC)cc23)cc1OC [PAPAVERINE]
- I50 (Phosphodiesterase 1 [1]): 8.8 µM
- I50 (Phosphodiesterase 1 [2]): 12 µM
- I50 (Phosphodiesterase 1 [3]): 21 µM

Structure (SMILES): COC(=O)/C=C\C(=O)Nc1ccc(Cc2nccc3cc(OC)c(OC)cc23)cc1
- I50 (Phosphodiesterase 1 [1]): 4 µM

Structure (SMILES): COc1cc2ccnc(-c3ccc(NCCCl)cc3)c2cc1OC
- I50 (Phosphodiesterase 1 [1]): 3.5 µM
- I50 (Phosphodiesterase 1 [2]): 2.9 µM
- I50 (Phosphodiesterase 1 [3]): 12 µM
- Activity [4]: 102%
- Activity [6]: 21%

Structure (SMILES): COc1cc2ccnc(Cc3ccc(NCCCl)cc3)c2cc1OC
- I50 (Phosphodiesterase 1 [1]): 4.1 µM

Structure (SMILES): COc1cc2ccnc(Cc3ccc(N(CCCl)CCCl)cc3)c2cc1OC
- I50 (Phosphodiesterase 1 [1]): 5.3 µM

Structure (SMILES): COc1cc2ccnc(-c3ccc(N(CCCl)CCCl)cc3)c2cc1OC
- I50 (Phosphodiesterase 1 [1]): 5.2 µM
- I50 (Phosphodiesterase 1 [2]): 7.3 µM
- I50 (Phosphodiesterase 1 [3]): 15 µM
- Activity [4]: 100%
- Activity [5]: 45%

The remaining lines, values ahead:

- I50 (Phosphodiesterase 1 [1]): 12 µM
- I50 (Phosphodiesterase 1 [2]): 10 µM
- I50 (Phosphodiesterase 1 [3]): 30 µM
- Activity [4]: 103%
- Activity [5]: 50%
Structure (SMILES): C=CC(=O)Nc1ccc(-c2nccc3cc(OC)c(OC)cc23)cc1

- I50 (Phosphodiesterase 1 [1]): 3.9 µM
Structure (SMILES): COc1cc2ccnc(Cc3ccc(NC(=O)CCl)cc3)c2cc1OC

- I50 (Phosphodiesterase 1 [1]): 5.3 µM
- I50 (Phosphodiesterase 1 [2]): 1.7 µM
- I50 (Phosphodiesterase 1 [3]): 1.1 µM
- Activity [4]: 99%
- Activity [6]: 14%
Structure (SMILES): COC(=O)/C=C\C(=O)Nc1ccc(-c2nccc3cc(OC)c(OC)cc23)cc1

- I50 (Phosphodiesterase 1 [1]): 5 µM
- I50 (Phosphodiesterase 1 [2]): 2.3 µM
- I50 (Phosphodiesterase 1 [3]): 6.8 µM
- Activity [4]: 105%
- Activity [6]: 19%
Structure (SMILES): COc1cc2ccnc(-c3ccc(NC(=O)CCl)cc3)c2cc1OC

- I50 (Phosphodiesterase 1 [1]): 14 µM
- I50 (Phosphodiesterase 1 [2]): 35 µM
- I50 (Phosphodiesterase 1 [3]): > 100 µM
- Activity [4]: 100%
- Activity [5]: 104%
Structure (SMILES): COC(=O)/C=C/C(=O)Nc1ccc(-c2nccc3cc(OC)c(OC)cc23)cc1

- I50 (Phosphodiesterase 1 [1]): 7.4 µM
- I50 (Phosphodiesterase 1 [2]): 3.4 µM
- I50 (Phosphodiesterase 1 [3]): 2.1 µM
- Activity [4]: 103%
- Activity [6]: 16%
Structure (SMILES): COc1cc2ccnc(-c3ccc(N)cc3)c2cc1OC

- I50 (Phosphodiesterase 1 [1]): 10 µM
Structure (SMILES): C=CC(=O)Nc1ccc(Cc2nccc3cc(OC)c(OC)cc23)cc1
